Assay results published in ChEMBL document CHEMBL4354845, “Discovery and Structure-Activity Relationships of Nociceptin Receptor Partial Agonists That Afford Symptom Ablation in Parkinson's Disease Models” (J Med Chem, 2020).
Calls of active or inactive are those of the source. The rule behind the calls is not given here.

Assays:
[1] = Half life in Sprague-Dawley rat plasma at 3 mg/kg, sc measured upto 8 hrs by LC-MS/MS analysis; type: ADME, organism-based
Summary of the method: (§1)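 Male Sprague-Dawley rats (250–300 g) given a single s.c. dose of 3 mg/kg (2 mL/kg) as a 1.5 mg/ml solution in 5% dimethylacetamide/95% of 30% SBECD. Plasma (K2-EDTA) and brain collected at 0.5, 1, 2, 4 and 8 h. Brain homogenised 1:4 w/v in water. Terfenadine internal standard, positive-ion ESI LC-MS/MS. Noncompartmental analysis, linear trapezoidal AUC to 8 h. Brain values are total.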

[2] = Cmax in Sprague-Dawley rat plasma at 3 mg/kg, sc measured upto 8 hrs by LC-MS/MS analysis; type: ADME, organism-based; design: dose 3 mg/kg, route subcutaneous; summary of the method: as §1
[3] = AUClast in Sprague-Dawley rat brain at 3 mg/kg, sc measured upto 8 hrs by LC-MS/MS analysis; type: ADME, organism-based; design: time < 8 hr, dose 3 mg/kg, route subcutaneous; summary of the method: as §1
[4] = test system: Rattus norvegicus; test: Anti-parkinson's disease activity in 6-OHDA-induced hemi-lesioned Sprague-Dawley rat model of Parkinson's disease assessed as reduction in immobility time at 0.1 to 3 mg/kg, ip administered for 3 days and measured after 20 mins of compound administration by bar test; type: functional; design: scale not given: the % may be the effect or the level left
Summary of the method: (§2)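 Rats received unilateral 6-OHDA (8 µg freebase) into the medial forebrain bundle and were enrolled if they made >7 ipsilateral turns/min after D-amphetamine 5 mg/kg i.p. They were trained to reproducible performance, then given acute i.p. doses or vehicle (saline + 5% Tween 80, 1% DMSO) with 3-day washouts. Contralateral paw scored at 20 and 90 min in bar and drag tests. Rotarod started at 5 rpm, rising 5 rpm/180 s, expressed as % of control. Analysis by two-way ANOVA with Bonferroni.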

[5] = Tmax in Sprague-Dawley rat plasma at 3 mg/kg, sc measured upto 8 hrs by LC-MS/MS analysis; type: ADME, organism-based; summary of the method: as §1
[6] = Half life in Sprague-Dawley rat brain at 3 mg/kg, sc measured upto 8 hrs by LC-MS/MS analysis; type: ADME, organism-based; summary of the method: as §1
[7] = Tmax in Sprague-Dawley rat brain at 3 mg/kg, sc measured upto 8 hrs by LC-MS/MS analysis; type: ADME, organism-based; summary of the method: as §1
[8] = AUClast in Sprague-Dawley rat plasma at 3 mg/kg, sc measured upto 8 hrs by LC-MS/MS analysis; type: ADME, organism-based; design: dose 3 mg/kg, time < 8 hr, route subcutaneous; summary of the method: as §1
[9] = Cmax in Sprague-Dawley rat brain at 3 mg/kg, sc measured upto 8 hrs by LC-MS/MS analysis; type: ADME, organism-based; design: dose 3 mg/kg, route subcutaneous; summary of the method: as §1
[10] = test system: Rattus norvegicus; test: Anti-parkinson's disease activity in 6-OHDA-induced hemi-lesioned Sprague-Dawley rat model of Parkinson's disease assessed as increase in time spent on rotarod at 0.1 to 3 mg/kg, ip administered for 3 days and measured after 20 mins of compound administration by rotarod test; type: functional; summary of the method: as §2
[11] = Stability in human liver microsomes assessed as half life at 1 uM incubated for 60 mins by LC-MS/MS analysis; type: ADME, Microsome
Summary of the method: (§3)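 Compound at 1 µM incubated at 37°C with liver microsomes in 100 mM potassium phosphate pH 7.4 and 5 mM MgCl2. Reaction started with 1 mM NADPH, sampled at 30, 45 and 60 min and quenched with acetonitrile/0.1% formic acid. Parent loss measured by LC-MS against t=0 with propranolol internal standard. Half-life from single-phase exponential fit, in duplicate.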

[12] = test system: Rattus norvegicus; test: Anti-parkinson's disease activity in Sprague-Dawley rat model of L-DOPA-induced dyskinesia at 0.1 to 3 mg/kg, ip administered for 3 days; type: functional, organism-based
[13] = test system: Rattus norvegicus; test: Anti-parkinson's disease activity in Sprague-Dawley rat model of L-DOPA-induced dyskinesia at 0.01 to 1 mg/kg, ip administered for 3 days; type: functional, organism-based
[14] = test system: Rattus norvegicus; test: Anti-parkinson's disease activity in 6-OHDA-induced hemi-lesioned Sprague-Dawley rat model of Parkinson's disease assessed as increase in stepping activity at 0.1 to 3 mg/kg, ip administered for 3 days and measured after 90 mins of compound administration by drag test; type: functional, organism-based; summary of the method: as §2
[15] = Apparent permeability across basolateral to apical side in dog MDCK-MDR1 cells by HPLC-MS/MS analysis; type: ADME, cell-based, Canis lupus familiaris
Summary of the method: (§4)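 MDR1-MDCK monolayers, bidirectional permeability (A→B and B→A), compound quantified by HPLC/MS/MS and expressed as Papp (10^-6 cm/s). Efflux ratio B–A/A–B. High BBB permeability taken as Papp A–B >3.0 with efflux ratio <3; efflux ratio >3 counted as high efflux.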

[16] = Apparent permeability across apical to basolateral side in dog MDCK-MDR1 cells by HPLC-MS/MS analysis; type: ADME, cell-based, Canis lupus familiaris; summary of the method: as §4
[17] = Apparent permeability across basolateral to apical side in human Caco2 cells by HPLC-MS/MS analysis; type: ADME, cell-based; conditions: Caco-2
Summary of the method: (§5)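 Caco-2 monolayers, two-way permeability (apical→basolateral and basolateral→apical), compound monitored by HPLC/MS/MS and reported as Papp (10^-6 cm/s). Papp >1.0x10^-6 cm/s with efflux ratio <3 classed as high permeability/no efflux.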

[18] = Stability in rat liver microsomes assessed as half life at 1 uM incubated for 60 mins by LC-MS/MS analysis; type: ADME, Microsome; summary of the method: as §3
[19] = Apparent permeability across apical to basolateral side in human Caco2 cells by HPLC-MS/MS analysis; type: ADME, cell-based; conditions: Caco-2; summary of the method: as §5
[20] = Stability in mouse liver microsomes assessed as half life at 1 uM incubated for 60 mins by LC-MS/MS analysis; type: ADME, Microsome; summary of the method: as §3
[21] = test system: Rattus norvegicus; test: Anti-parkinson's disease activity in 6-OHDA-induced hemi-lesioned Sprague-Dawley rat model of Parkinson's disease assessed as increase in time spent on rotarod at 0.01 to 1 mg/kg, ip administered for 3 days and measured after 20 mins of compound administration by rotarod test; type: functional, organism-based; summary of the method: as §2
[22] = test system: Rattus norvegicus; test: Anti-parkinson's disease activity in 6-OHDA-induced hemi-lesioned Sprague-Dawley rat model of Parkinson's disease assessed as reduction in immobility time at 0.01 to 1 mg/kg, ip administered for 3 days and measured after 20 mins of compound administration by bar test; type: functional, organism-based; summary of the method: as §2
[23] = test system: Rattus norvegicus; test: Anti-parkinson's disease activity in 6-OHDA-induced hemi-lesioned Sprague-Dawley rat model of Parkinson's disease assessed as increase in stepping activity at 0.01 to 1 mg/kg, ip administered for 3 days and measured after 90 mins of compound administration by drag test; type: functional, organism-based; summary of the method: as §2

SMILES	half-life [1]	Cmax [2]	AUC(0-t) at 8 h [3]	Tmax [5]	half-life [6]	Tmax [7]	AUC(0-t) at 8 h [8]	Cmax [9]	half-life at 1 µM [11]	Activity [12]	Activity [13]	Papp B→A [15]	Papp A→B [16]	Papp B→A [17]	half-life at 1 µM [18]	Papp A→B [19]	half-life at 1 µM [20]	Activity [21]	Activity [22]	Activity [23]	also measured
CC(C)[C@H]1CC[C@@H](N2CCC(n3ccc4ccccc43)CC2)CC1	131 min	626 nM	10.1 µM·h	60 min	146 min	30 min	1.96 µM·h	4.17 µM	5.3 min	inactive	inactive	15.2 ×10⁻⁶ cm/s	28.8 ×10⁻⁶ cm/s	19.1 ×10⁻⁶ cm/s	5.8 min	24 ×10⁻⁶ cm/s	–	–	–	–	Activity [4]: 25%; Activity [10]: 20%; Activity [14]: Active
CC(C)[C@H]1CC[C@@H](N2CCC(N3CCc4ccccc43)CC2)CC1	128 min	456 nM	6.7 µM·h	30 min	163 min	30 min	1.25 µM·h	3.07 µM	–	inactive	inactive	33.8 ×10⁻⁶ cm/s	26.8 ×10⁻⁶ cm/s	25 ×10⁻⁶ cm/s	–	30 ×10⁻⁶ cm/s	2.8 min	Active	Active	Active	–
CC(C)[C@H]1CC[C@@H](N2CCC(n3cc(CCN)c4ccccc43)CC2)CC1.Cl.Cl	–	–	–	–	–	–	–	–	–	–	–	22.1 ×10⁻⁶ cm/s	0.6 ×10⁻⁶ cm/s	6.49 ×10⁻⁶ cm/s	–	4.36 ×10⁻⁶ cm/s	> 60 min	–	–	–	–
CC(C)[C@H]1CC[C@@H](N2CCC(n3cc(CN)c4ccccc43)CC2)CC1	157 min	529 nM	6.13 µM·h	30 min	648 min	240 min	1 µM·h	0.956 µM	> 60 min	inactive	inactive	14.4 ×10⁻⁶ cm/s	0.34 ×10⁻⁶ cm/s	4.92 ×10⁻⁶ cm/s	> 60 min	4.64 ×10⁻⁶ cm/s	–	Active	Active	Active	–
